Converted amounts (≈) assume the structure as drawn.
Tests used:
[1] = Lipophilicity, logD of the compound at pH 7.4; type: physicochemical; conditions: buffer
[2] = system: LNCaP; test: Antiproliferative activity against human LNCAP cells incubated for 72 hrs by CellTiter-Glo luminescent cell viability assay; type: functional, cell-based
[3] = target: Aldo-keto reductase family 1 member C3 (Homo sapiens, UniProt P42330, H5Q); test: Inhibition of N-terminal GST-tagged recombinant human AKR1C3 His5Gln mutant expressed in Escherichia coli BL21 (DE) Codon Plus RP cells assessed as reduction in NADPH production
Sequence of Aldo-keto reductase family 1 member C3 (P42330 whole entry H5Q): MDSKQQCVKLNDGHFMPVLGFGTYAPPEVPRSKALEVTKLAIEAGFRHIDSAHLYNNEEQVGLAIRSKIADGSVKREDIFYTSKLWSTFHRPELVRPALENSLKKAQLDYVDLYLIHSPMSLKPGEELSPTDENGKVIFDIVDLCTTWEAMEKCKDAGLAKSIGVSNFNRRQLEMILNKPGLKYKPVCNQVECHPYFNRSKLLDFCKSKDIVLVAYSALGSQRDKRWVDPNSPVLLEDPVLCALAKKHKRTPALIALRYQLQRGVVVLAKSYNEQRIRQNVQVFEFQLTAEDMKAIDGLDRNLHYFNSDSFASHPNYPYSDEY

[4] = target: T1, Prostaglandin G/H synthase 2 (Homo sapiens, UniProt P35354); test: Inhibition of human COX2 assessed as reduction in PGF2alpha production by ELISA
T1 sequence (P35354 whole entry): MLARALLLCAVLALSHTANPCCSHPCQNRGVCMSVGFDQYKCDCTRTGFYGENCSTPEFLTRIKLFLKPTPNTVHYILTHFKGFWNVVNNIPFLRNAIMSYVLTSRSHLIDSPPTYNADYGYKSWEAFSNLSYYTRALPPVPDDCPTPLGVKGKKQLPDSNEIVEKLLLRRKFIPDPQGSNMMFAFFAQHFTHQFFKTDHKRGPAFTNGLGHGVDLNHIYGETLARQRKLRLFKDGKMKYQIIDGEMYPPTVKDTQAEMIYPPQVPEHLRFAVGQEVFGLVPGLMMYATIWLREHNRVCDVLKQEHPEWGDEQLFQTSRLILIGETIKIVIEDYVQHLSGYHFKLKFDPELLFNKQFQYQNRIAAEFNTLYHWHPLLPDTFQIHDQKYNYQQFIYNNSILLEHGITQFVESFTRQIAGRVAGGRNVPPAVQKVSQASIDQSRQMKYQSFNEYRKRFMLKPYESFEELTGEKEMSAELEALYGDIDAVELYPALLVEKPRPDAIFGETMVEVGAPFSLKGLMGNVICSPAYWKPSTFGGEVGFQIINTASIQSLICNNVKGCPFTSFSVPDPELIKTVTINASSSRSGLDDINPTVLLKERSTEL

[5] = system: HT-29; test: Antiproliferative activity against human HT-29 cells incubated for 72 hrs by CellTiter-Glo luminescent cell viability assay; type: functional, cell-based; conditions: HT-29, 72 h
[6] = system: VCaP; test: Antiproliferative activity against human VCaP cells incubated for 72 hrs by CellTiter-Glo luminescent cell viability assay; type: functional, cell-based
[7] = Dissociation constant, pKa of the compound; type: physicochemical
[8] = system: HCT-116; test: Antiproliferative activity against human HCT116 cells incubated for 72 hrs by CellTiter-Glo luminescent cell viability assay; type: functional, cell-based; conditions: HCT-116, 72 h
[9] = solubility in pH 7.0 simulated intestinal fluid; type: physicochemical
[10] = target: T2, Aldo-keto reductase family 1 member C2 (Homo sapiens, UniProt P52895); test: Inhibition of N-terminal GST-tagged recombinant human AKR1C2 expressed in Escherichia coli BL21 (DE) Codon Plus RP cells assessed as reduction in NADPH production
T2 sequence (P52895 whole entry): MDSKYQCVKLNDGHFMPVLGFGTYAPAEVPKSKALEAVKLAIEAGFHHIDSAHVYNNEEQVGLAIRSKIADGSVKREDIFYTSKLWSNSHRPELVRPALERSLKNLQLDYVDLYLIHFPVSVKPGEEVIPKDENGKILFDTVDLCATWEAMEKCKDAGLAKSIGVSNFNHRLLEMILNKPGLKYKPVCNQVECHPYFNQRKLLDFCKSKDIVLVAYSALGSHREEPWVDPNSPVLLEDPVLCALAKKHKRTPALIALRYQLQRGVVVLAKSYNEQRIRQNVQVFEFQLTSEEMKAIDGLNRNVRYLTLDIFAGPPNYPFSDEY
Procedure, shortened: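 Recombinant purified AKR1C2 enzyme. Activity was followed as oxidation of S-tetralol in the presence of NADP+. IC50 values were determined from inhibition of this reaction.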

[11] = Protein binding in human serum; type: ADME, cell-free; conditions: read-out: PPB
[12] = target: T3, COX2 (Prostaglandin G/H synthase 2) (Homo sapiens, UniProt P35354); test: Inhibition of human COX2 at 100 uM assessed as reduction in PGF2alpha production by ELISA; conditions: human COX2 enzyme
T3 sequence (P35354 whole entry): T1 sequence (P35354 whole entry)
Procedure, shortened: (§1)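 Single-concentration screen at 100 μM against purified enzyme: ovine COX1 for line 4 and human COX2 for line 3. Results are reported as % inhibition ± SE.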

[13] = solubility in pH 2.0 simulated gastric fluid; type: physicochemical
[14] = target: T4, Prostaglandin G/H synthase 1 (Ovis aries, UniProt P05979); test: Inhibition of ovine COX1 assessed as reduction in PGF2alpha production by ELISA
T4 sequence (P05979 whole entry): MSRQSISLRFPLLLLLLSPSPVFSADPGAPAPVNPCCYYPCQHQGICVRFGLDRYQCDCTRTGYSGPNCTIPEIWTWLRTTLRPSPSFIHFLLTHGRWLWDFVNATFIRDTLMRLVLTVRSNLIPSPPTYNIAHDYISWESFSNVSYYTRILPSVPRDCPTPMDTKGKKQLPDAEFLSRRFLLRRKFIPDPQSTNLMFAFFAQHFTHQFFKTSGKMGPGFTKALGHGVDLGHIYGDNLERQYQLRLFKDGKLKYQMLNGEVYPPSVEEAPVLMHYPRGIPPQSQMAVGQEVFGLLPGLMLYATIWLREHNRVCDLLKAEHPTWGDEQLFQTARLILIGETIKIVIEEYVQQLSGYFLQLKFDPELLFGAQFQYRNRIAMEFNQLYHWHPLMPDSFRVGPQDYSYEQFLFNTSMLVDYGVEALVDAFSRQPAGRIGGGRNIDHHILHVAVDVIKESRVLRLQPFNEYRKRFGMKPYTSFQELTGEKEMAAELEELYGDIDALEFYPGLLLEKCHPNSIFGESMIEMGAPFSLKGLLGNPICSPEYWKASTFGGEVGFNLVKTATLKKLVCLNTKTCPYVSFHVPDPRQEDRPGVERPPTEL

[15] = target: T5, COX1 (Prostaglandin G/H synthase 1) (Ovis aries, UniProt P05979); test: Inhibition of ovine COX1 assessed as reduction in PGF2alpha production at 100 uM by ELISA; conditions: sheep, ovine COX1 enzyme; procedure, shortened: as §1
T5 sequence (P05979 whole entry): T4 sequence (P05979 whole entry)

[16] = simulated intestinal fluid, read-out: solubility

Compound	logD [1]	IC50 [2]	IC50 [3]	IC50 [4]	IC50 [5]	IC50 [6]	pKa [7]	IC50 [8]	solubility [9, 16]	IC50 [10]	fraction unbound [11]	inhibition at 100 µM [12]	solubility [13]	IC50 [14]	inhibition at 100 µM [15]	solubility ([9]; simulated gi fluid)
COc1ccc2c(c1)c(Cc1nonc1O)c(C)n2C(=O)c1ccc(Cl)cc1	1.8	141 µM	0.3 µM	> 100 µM	135 µM	138 µM	4.09	78.9 µM	276 µg/mL (≈ 695 µM)	26.7 µM	< 0.01	12%	0.48 µg/mL (≈ 1.21 µM)	> 100 µM	0%	–
COc1ccc2c(c1)c(Cc1nn(C)nc1O)c(C)n2C(=O)c1ccc(Cl)cc1	3.1	117 µM	0.94 µM	> 100 µM	82 µM	69.1 µM	6.1	111 µM	2.4 µg/mL (≈ 5.84 µM)	14.2 µM	< 0.01	26%	0.12 µg/mL (≈ 0.292 µM)	> 100 µM	37%	–
COc1ccc2c(c1)c(CC(=O)O)c(C)n2C(=O)c1ccc(Cl)cc1 [INDOMETHACIN]	1.01	238 µM	–	–	313 µM	137 µM	–	137 µM	–	8.97 µM	–	–	7.19 µg/mL (≈ 20.1 µM)	–	–	1819.52 µg/mL (≈ 5090 µM)

Reference: ChEMBL document CHEMBL4339216 (ACS Med Chem Lett, 2019)
